Laboratory results published in ChEMBL document CHEMBL3352772, “2-Pyridyl thiazoles as novel anti-Trypanosoma cruzi agents: structural design, synthesis and pharmacological evaluation” (Eur J Med Chem, 2014).
pIC50: −log10 of the molar value.

Experiments:
[1] = system: Trypanosoma cruzi; assay: Trypanocidal activity against epimastigote forms of Trypanosoma cruzi Y assessed as reduction in viable parasites after 11 days by Neubauer chamber counting method; assay type: functional, organism-based; conditions: 264 h
How it was run: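 Y-strain epimastigotes grown at 26 °C in LIT medium with 10% FBS, hemin, R9 and gentamycin. Seeded at 10^6 cells/well and exposed in triplicate to 1.23, 3.70, 11.11, 33.33 and 100 µg/mL inhibitor in DMSO. Incubated 11 days at 26 °C. Viable parasites counted in a Neubauer chamber against untreated culture. IC50 from non-linear regression; experiment run in duplicate.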

[2] = system: HepG2; assay: Cytotoxicity against human HepG2 cells after 48 hrs by; assay type: cell-based; conditions: HepG2, 48 h
How it was run: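 HepG2 cells in supplemented Eagle's MEM, 3000 cells/well, plated onto predispensed compounds. Incubated 48 h at 37 °C, 80% humidity, 5% CO2. Viability read by CellTiter-Glo luminescence.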

[3] = system: Trypanosoma cruzi; assay: Antitrypanosomal activity against trypomastigote forms of Trypanosoma cruzi Y infected in LLC-MK2 cells assessed as reduction in viable parasites after 24 hrs by Neubauer chamber counting method; assay type: functional, organism-based; conditions: LLC-MK2, 24 h
How it was run: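 Bloodstream trypomastigotes (Y strain) taken from supernatants of infected LLC-MK2 cells kept in RPMI-1640 with 10% FBS and gentamycin at 37 °C, 5% CO2. Plated at 4×10^5 cells/well with five concentrations of inhibitor in DMSO. Incubated 24 h at 37 °C, 5% CO2. Motile parasites counted in a Neubauer chamber. % inhibition taken against untreated cultures; IC50 from non-linear regression.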

[4] = target: Cruzipain (Trypanosoma cruzi) (UniProt P25779); assay: Inhibition of recombinant Trypanosoma cruzi cruzain using Z-Phe-Argaminomethylcoumarin as fluorogenic substrate preincubated at 75 uM for 10 mins before substrate addition by fluorimetry
Chain of Cruzipain (Trypanosoma cruzi) (P25779 123-467 limits assumed): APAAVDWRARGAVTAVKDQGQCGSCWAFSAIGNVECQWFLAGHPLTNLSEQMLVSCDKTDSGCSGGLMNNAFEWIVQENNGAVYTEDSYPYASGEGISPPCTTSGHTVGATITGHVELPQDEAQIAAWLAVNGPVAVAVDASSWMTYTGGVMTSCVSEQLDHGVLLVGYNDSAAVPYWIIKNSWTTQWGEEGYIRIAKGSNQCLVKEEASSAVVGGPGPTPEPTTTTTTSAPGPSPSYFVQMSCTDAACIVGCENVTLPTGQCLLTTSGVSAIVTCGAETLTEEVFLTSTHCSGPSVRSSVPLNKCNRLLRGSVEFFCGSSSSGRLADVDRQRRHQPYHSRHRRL
How it was run: (§1)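 Recombinant cruzain at 0.5 nM in 0.1 M sodium acetate pH 5.5 with 5 mM DTT and 0.01% Triton X-100. Compound pre-incubated with enzyme 10 min at a single screening concentration. […] Fluorescence followed 5 min at ex 340/em 440 nm. Activity relative to DMSO control; at least two independent experiments in triplicate.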

[5] = target: Cruzipain (Trypanosoma cruzi) (UniProt P25779); assay: Inhibition of recombinant Trypanosoma cruzi cruzain using Z-Phe-Argaminomethylcoumarin as fluorogenic substrate preincubated at 100 uM for 10 mins before substrate addition by fluorimetry; how it was run: as §1
[6] = target: Cruzipain (Trypanosoma cruzi) (UniProt P25779); assay: Inhibition of recombinant Trypanosoma cruzi cruzain using Z-Phe-Argaminomethylcoumarin as fluorogenic substrate preincubated at 50 uM for 10 mins before substrate addition by fluorimetry; how it was run: as §1
[7] = target: Cruzipain (Trypanosoma cruzi, UniProt P25779); assay: Inhibition of recombinant Trypanosoma cruzi cruzain using Z-Phe-Argaminomethylcoumarin as fluorogenic substrate preincubated for 10 mins before substrate addition by fluorimetry
Chain of Cruzipain (P25779 whole entry): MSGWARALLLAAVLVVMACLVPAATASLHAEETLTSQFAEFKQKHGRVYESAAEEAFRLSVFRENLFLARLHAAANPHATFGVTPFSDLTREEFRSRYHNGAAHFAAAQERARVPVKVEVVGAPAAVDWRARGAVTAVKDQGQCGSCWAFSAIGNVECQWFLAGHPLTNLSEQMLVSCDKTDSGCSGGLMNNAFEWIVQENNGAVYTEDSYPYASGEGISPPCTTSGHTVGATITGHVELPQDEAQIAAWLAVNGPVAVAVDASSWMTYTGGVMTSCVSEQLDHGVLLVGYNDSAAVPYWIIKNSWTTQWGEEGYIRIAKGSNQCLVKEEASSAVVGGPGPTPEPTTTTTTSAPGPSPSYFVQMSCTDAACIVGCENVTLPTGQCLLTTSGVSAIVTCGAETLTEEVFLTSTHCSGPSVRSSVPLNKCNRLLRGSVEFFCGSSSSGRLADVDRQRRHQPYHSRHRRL
How it was run: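 IC50 against recombinant cruzain (0.5 nM) in 0.1 M sodium acetate pH 5.5, 5 mM DTT, 0.01% Triton X-100. At least seven inhibitor concentrations, each pre-incubated 10 min with enzyme. Z-FR-AMC at 2.5 µM, fluorescence ex 340/em 440 nm followed 5 min. Two independent experiments in triplicate, normalized to DMSO control.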

pIC50 [3] | inhibition [4] [%] | inhibition [5] [%] | inhibition [6] [%] | pIC50 [7] | Structure (SMILES) | pIC50 [1] | pIC50 [2]
4.44 | 11 |  |  |  | C/C(=N\Nc1nc(-c2ccc([N+](=O)[O-])cc2)cs1)c1ccccn1 | 5.28 | 4.00
5.64 |  | 27 |  |  | C/C(=N\Nc1nc(-c2ccc(Br)cc2)c(C)s1)c1ccccn1 | 5.64 | 4.07
5.42 | -1 |  |  |  | Clc1ccc(-c2csc(N/N=C/c3ccccn3)n2)cc1 | 5.42 | 4.00
4.14 |  |  | 22 |  | Fc1ccc(-c2csc(N/N=C/c3ccccn3)n2)cc1 | 5.46 | 4.74
4.13 |  | 85 |  | 5.89 | O=[N+]([O-])c1cccc(-c2csc(N/N=C/c3ccccn3)n2)c1 | 5.60 | 4.00
5.68 |  | 3 |  |  | C(=N\Nc1nc(-c2ccc3ccccc3c2)cs1)/c1ccccn1 | 5.08 | 4.00
5.59 |  | 10 |  |  | Cc1sc(N/N=C/c2ccccn2)nc1-c1ccc(Br)cc1 | 4.74 | 4.00
5.32 | 20 |  |  |  | COc1ccc(-c2csc(N/N=C/c3ccccn3)n2)cc1 | 5.25 | 4.00
5.92 |  | 21 |  |  | Clc1ccc(-c2csc(N/N=C/c3ccccn3)n2)cc1Cl | 5.40 | 4.00
5.68 |  | -3 |  |  | C/C(=N/Nc1nc(-c2ccc(Cl)cc2)cs1)c1ccccn1 | 5.60 | 4.00
5.92 | 0 |  |  |  | Clc1ccc(-c2csc(N/N=C/c3ccccn3)n2)c(Cl)c1 | 5.32 | 4.00
5.41 | 10 |  |  |  | C/C(=N\Nc1nc(-c2cccc([N+](=O)[O-])c2)cs1)c1ccccn1 | 5.62 | 4.00
5.66 |  | 86 |  | 5.02 | Brc1ccc(-c2csc(N/N=C/c3ccccn3)n2)cc1 | 5.66 | 4.00
5.96 |  | 93 |  | 5.89 | C/C(=N\Nc1nc(-c2ccccc2)cs1)c1ccccn1 | 5.57 | 4.04
5.27 | 9 |  |  |  | C(=N\Nc1nc(-c2ccccc2)cs1)/c1ccccn1 | 5.08 | 4.00
3.82 |  | 12 |  |  | O=[N+]([O-])c1ccc(-c2csc(N/N=C/c3ccccn3)n2)cc1 | 5.36 | 4.00
5.77 |  | 90 |  | 6.40 | C/C(=N\Nc1nc(-c2ccc(C)cc2)cs1)c1ccccn1 | 5.60 | 4.00
5.51 |  | 89 |  | 6.40 | C/C(=N\Nc1nc(-c2ccc(Cl)c(Cl)c2)cs1)c1ccccn1 | 5.30 | 4.00
4.77 |  | 23 |  |  | Cc1ccc(-c2csc(N/N=C/c3ccccn3)n2)cc1 | 5.42 | 4.00
5.68 |  | -8 |  |  | C/C(=N\Nc1nc(-c2ccc(Br)cc2)cs1)c1ccccn1 | 5.68 | 4.00
4.76 |  | 1 |  |  | N/C(S)=N/N=C/c1ccccn1 | 3.92 | 
5.72 |  | 81 |  | 5.32 | C/C(=N\Nc1nc(-c2ccc(Cl)cc2Cl)cs1)c1ccccn1 | 4.83 | 4.00
5.70 |  | 94 |  | 8.00 | C/C(=N\Nc1nc(-c2ccc3ccccc3c2)cs1)c1ccccn1 | 5.39 | 4.00
5.42 |  | 89 |  | 6.52 | C/C(=N\Nc1nc(-c2ccc(F)cc2)cs1)c1ccccn1 | 5.55 | 4.04
5.68 |  | 95 |  | 7.40 | COc1ccc(-c2csc(N/N=C(\C)c3ccccn3)n2)cc1 | 4.83 | 4.00
5.55 |  | 5 |  |  | C/C(=N\NC(N)=S)c1ccccn1 | 5.35 | 
